Drawing on ChEMBL document CHEMBL1148895, “New cytotoxic cyclic peptides and dianthramide from Dianthus superbus” (J Nat Prod, 2004), this text covers IC50 for five compounds.

The subject of one assay is HepG2. Kind of assay: Cytotoxicity against human HepG2 cells after 3 days by MTT assay. In kind it is functional, cell-based. The following applies: HepG2, 72 h. The method in brief: (§1)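 Freshly trypsinized cells were seeded at 5000-10 000 per well, with compounds added from a DMSO-diluted stock. After 3 days of culture, attached cells were incubated with MTT (0.5 mg/mL) for 1 h and then solubilized in DMSO. Absorbance was read at 550 nm.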
On the technique in general: Formazan colour is commonly taken as a measure of viable cells.

Assay [1] in a line: Cytotoxicity against human Hep3B cells after 3 days by MTT assay. The format is functional, cell-based, Hep 3B2. The conditions noted are these: 72 h. The method in brief:
(§2)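 Freshly trypsinized cells were seeded at 5000-10 000 per well, with compounds added from a DMSO-diluted stock. After 3 days of culture, attached cells were incubated with MTT (0.5 mg/mL) for 1 h and then solubilized in DMSO. Absorbance was read at 550 nm. IC50 is the concentration that reduced cell growth by 50%.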

The next assay has as its system MCF7. Kind of assay: Cytotoxicity against human MCF7 cells after 3 days by MTT assay. The format is functional, cell-based. The conditions noted are these: MCF7, 72 h. The method in brief:
as §2

A further assay concerns A549. The assay can be described thus: Cytotoxicity against human A549 cells after 3 days by MTT assay. In kind it is functional, cell-based. The conditions noted are these: A549, 72 h. Summed up: as §1
Another assay has as its system MDA-MB-231. Kind of assay: Cytotoxicity against human MDA-MB-231 cells after 3 days by MTT assay. The format is functional, cell-based. The following applies: MDA-MB-231, 72 h. The method in brief:
as §2

≈ marks a conversion by molar mass, not a printed value. Residues, ends and D or L forms follow the SMILES beside them.

Broadly, the IC50 is the concentration at which inhibition is half-maximal. A high value points to a need for much substance. `CC[C@H](C)[C@@H]1NC(=O)[C@@H]2CCCN2C(=O)[C@@H]2CCCN2C(=O)[C@H](CC(C)C)NC(=O)[C@H](CO)NC(=O)CNC(=O)[C@H](Cc2ccccc2)NC1=O` (cyclo(FGSLPPI)): the concentration for half-maximal inhibition (IC50) (with HepG2; in assay [1]; in the assay with MCF7; with A549; with MDA-MB-231) was more than 20 µg/mL each time.

Regarding `CC[C@H](C)[C@@H]1NC(=O)[C@@H]2CCCN2C(=O)CNC(=O)[C@H](C(C)C)NC(=O)[C@H](Cc2ccccc2)NC(=O)[C@H](CO)NC1=O` (cyclo(FVGPIS)), the IC50 with HepG2 was 2.37 µg/mL (≈ 3.95 µM); in assay [1], more than 20 µg/mL; with MCF7, more than 20 µg/mL; with A549 it was more than 20 µg/mL; in the assay with MDA-MB-231, more than 20 µg/mL.

In the case of `CC[C@H](C)[C@@H]1NC(=O)[C@H](C(C)C)NC(=O)[C@H](Cc2ccc(O)cc2)NC(=O)[C@H](Cc2ccccc2)NC(=O)[C@@H]2CCCN2C(=O)CNC1=O` (cyclo(FYVIGP)), the IC50 with HepG2 was 17.2 µg/mL (≈ 25.4 µM); in assay [1], more than 20 µg/mL; with MCF7, more than 20 µg/mL; in the assay with A549, more than 20 µg/mL; with MDA-MB-231, more than 20 µg/mL.

`COC(=O)c1ccc(OC)cc1NC(=O)c1ccccc1O` [4-METHOXYDIANTHRAMIDE B]: the IC50 with HepG2 is 4.08 µg/mL (≈ 13.5 µM); in assay [1] it was 16 µg/mL (≈ 53.2 µM); with MCF7, more than 20 µg/mL; in the assay with A549, more than 20 µg/mL; with MDA-MB-231 it was more than 20 µg/mL.

As to `COc1cccc2c1C(=O)c1c(O)c3c(c(O)c1C2=O)C[C@@](O)(C(=O)CO)C[C@@H]3O[C@H]1C[C@H](N)[C@H](O)[C@H](C)O1` [DOXORUBICIN], the results for the 50% inhibitory concentration (IC50) (in assay [1]; with MCF7; in the assay with MDA-MB-231) were 0.31 µg/mL (≈ 0.57 µM), 1.21 µg/mL (≈ 2.23 µM) and 0.73 µg/mL (≈ 1.34 µM), respectively.
